Data: ChEMBL document CHEMBL3792366, “Role of disulfide linkage in action of bis(dialkylaminethiocarbonyl)disulfides as potent double-Edged microbicidal spermicide: Design, synthesis and biology” (Eur J Med Chem, 2016)
≈ marks a conversion by molar mass, not a printed value. Calls of active or inactive are those of the source. The calls are words filed in the database; no cut-off is given here.

Legend:
[1] = Spermicidal activity in human sperms assessed as motility measured within 30 secs by phase contrast microscopy; assay type: functional, Sperm
Outline: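 Liquefied human semen (0.05 mL) was added to 0.25 mL test solution and vortexed 10 s at low speed. Motile sperm were scored visually under phase contrast in five fields within 30 s; assays in triplicate; MEC = minimum effective concentration.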

Candida albicans = test: Antifungal activity against Candida albicans after 48 hrs by broth microdilution method; assay type: functional
Outline: (§1)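 NCCLS broth microdilution in RPMI 1640 buffered with MOPS; starting inoculum 1–5 × 10^3 CFU/mL; plates incubated at 35 °C; MIC read after 48 h.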

Cryptococcus neoformans = test: Antifungal activity against Cryptococcus neoformans after 48 hrs by broth microdilution method; assay type: functional; outline: as §1
Sporothrix schenckii = test: Antifungal activity against Sporothrix schenckii after 48 hrs by broth microdilution method; assay type: functional; outline: as §1
[2] = test system: Trichophyton mentagrophytes; test: Antifungal activity against Trichophyton mentagrophytes after 48 hrs by broth microdilution method; assay type: functional; outline: as §1
Candida parapsilosis = test: Antifungal activity against Candida parapsilosis ATCC 22019 after 48 hrs by broth microdilution method; assay type: functional; conditions: Lodderomyces parapsilosis, ATCC 22019, 48 h; outline: as §1
Trichomonas vaginalis [3] = test: Antitrichomonas activity against trophozoite stage of Trichomonas vaginalis clinical isolate assessed as cell viability under anaerobic condition after 48 hrs by trypan blue exclusion assay; assay type: functional
Outline: (§2)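 Log-phase T. vaginalis grown in TYM with 10% FCS, vitamin mix and penicillin/streptomycin at 37 °C. Compounds were made as 100 µg/mL DMSO stocks and serially diluted in TYM down to 0.1 µg/mL; DMSO/TYM served as vehicle. Parasites were incubated anaerobically at 37 °C, and viability was checked by trypan blue exclusion from 3 to 48 h. MIC = lowest concentration killing all cells by 48 h; each test was repeated three times.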

Trichomonas vaginalis [4] = test: Antitrichomonas activity against metronidazole-resistant trophozoite stage of Trichomonas vaginalis ATCC 50143 assessed as cell viability under anaerobic condition after 48 hrs by trypan blue exclusion assay; assay type: functional; conditions: ATCC 50143, 48 h; outline: as §2
Trichomonas vaginalis [5] = test: Potency index, ratio of metronidazole MIC to compound MIC for metronidazole-resistant trophozoite stage of Trichomonas vaginalis ATCC 50143; assay type: functional
[6] = Toxicity in Lactobacillus jensenii ATCC 25258 after 72 hrs
HeLa = test: Cytotoxicity against human HeLa cells after 5 hrs by lactate dehydrogenase release assay; assay type: cell-based
Outline: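 HeLa cells were seeded at 2×10^4/well in triplicate and grown 24 h at 37 °C in 5% CO2. The DMEM was then replaced with medium holding serially diluted compound, and plates were incubated 5 h. LDH release in the supernatant was measured colorimetrically at 490 nm, and IC50 was derived from it.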

[7] = Selectivity index, ratio of IC50 for Lactobacillus jensenii ATCC 25258 to MIC for trophozoite stage of Trichomonas vaginalis clinical isolate
[8] = Selectivity index, ratio of IC50 for Lactobacillus jensenii ATCC 25258 to MIC for metronidazole resistant trophozoite stage of Trichomonas vaginalis ATCC 50143
Trichomonas vaginalis [9] = test: Selectivity ratio of MIC for metronidazole-resistant trophozoite stage of Trichomonas vaginalis ATCC 50143 to MIC for metronidazole-susceptible trophozoite stage of Trichomonas vaginalis; assay type: functional
Trichomonas vaginalis [10] = test: Antitrichomonas activity against metronidazole-susceptible Trichomonas vaginalis in sc dosed mouse assessed as pustule formation at 5 ug administered daily measured after 5 days (reference value: 109 mm'2); assay type: functional
Trichomonas vaginalis [11] = test: Antitrichomonas activity against metronidazole-susceptible Trichomonas vaginalis in sc dosed mouse assessed as pustule formation at 5 ug administered daily measured after 7 days (reference value: 190 mm'2); assay type: functional
Trichomonas vaginalis [12] = test: Antitrichomonas activity against metronidazole-susceptible Trichomonas vaginalis in sc dosed mouse assessed as spleen weight at 5 ug administered daily measured after 7 days (reference value: 0.59 g); assay type: functional
Trichomonas vaginalis [13] = test: Antitrichomonas activity against Trichomonas vaginalis assessed as reduction in free thiol levels in parasite membrane at MIC after 24 hrs by fluorescence microscopy; assay type: functional, organism-based

| SMILES | MEC [1] | MIC (Candida albicans) | MIC (Cryptococcus neoformans) | MIC (Sporothrix schenckii) | MIC [2] | MIC (Candida parapsilosis) | MIC (Trichomonas vaginalis [3]) | MIC (Trichomonas vaginalis [4]) | Ratio (Trichomonas vaginalis [5]) | IC50 [6] | IC50 (HeLa) | Selectivity Index [7] | Selectivity Index [8] | Selectivity ratio (Trichomonas vaginalis [9]) | Activity (Trichomonas vaginalis [10]) | Activity (Trichomonas vaginalis [11]) | Activity (Trichomonas vaginalis [12]) | Activity (Trichomonas vaginalis [13]) |
| --- | --- | --- | --- | --- | --- | --- | --- | --- | --- | --- | --- | --- | --- | --- | --- | --- | --- | --- |
| CC1CCN(C(=S)SSC(=S)N2CCC(C)CC2)CC1 | 1% | 17.9 µM (≈ 6.24 µg/mL) | 8.9 µM (≈ 3.1 µg/mL) | 35.8 µM (≈ 12.5 µg/mL) | 35.8 µM (≈ 12.5 µg/mL) | 143 µM (≈ 49.9 µg/mL) | 35.8 µM (≈ 12.5 µg/mL) | 35.8 µM (≈ 12.5 µg/mL) | 4 |  |  |  |  |  |  |  |  |  |
| S=C(SCCN1CCCC1)N1CCN(C(=S)SSC(=S)N2CCN(C(=S)SCCN3CCCC3)CC2)CC1 | 0.002% | 74.7 µM (≈ 50 µg/mL) | 74.7 µM (≈ 50 µg/mL) | 74.7 µM (≈ 50 µg/mL) | 74.7 µM (≈ 50 µg/mL) | 74.7 µM (≈ 50 µg/mL) | 46.7 µM (≈ 31.2 µg/mL) | > 149 µM |  | 6.08 mM | 2.74 mM | 58 | > 18 |  |  |  |  |  |
| S=C(SSC(=S)N1CCN(CCN2CCOCC2)CC1)N1CCN(CCN2CCOCC2)CC1 | 0.005% | > 91 µM | > 91 µM | 91 µM (≈ 49.9 µg/mL) | 91 µM (≈ 49.9 µg/mL) | > 91 µM | 22.7 µM (≈ 12.5 µg/mL) | 45.5 µM (≈ 25 µg/mL) | 2 | 6.48 mM | 0.169 mM | 7 | 3 |  |  |  |  |  |
| CCOC(=O)N1CCN(C(=S)SSC(=S)N2CCN(C(=O)OCC)CC2)CC1 | 1% | 53.4 µM (≈ 24.9 µg/mL) | 26.7 µM (≈ 12.5 µg/mL) | 107 µM (≈ 49.8 µg/mL) | 107 µM (≈ 49.8 µg/mL) | 53.4 µM (≈ 24.9 µg/mL) | 13.3 µM (≈ 6.21 µg/mL) | 13.3 µM (≈ 6.21 µg/mL) | 8 |  |  |  |  |  |  |  |  |  |
| Cc1ncc([N+](=O)[O-])n1CCO [METRONIDAZOLE] |  |  |  |  |  |  | 11.6 µM (≈ 1.99 µg/mL) | 292 µM (≈ 50 µg/mL) |  |  |  |  |  | 25 | 15 mm2 | 7.59 mm2 | 0.5 g |  |
| S=C(SSC(=S)N1CCCC1)N1CCCC1 [BIS(PYRROLIDINYLTHIOCARBONYL)DISULFIDE] | 1% | 10.6 µM (≈ 3.1 µg/mL) | 2.6 µM (≈ 0.761 µg/mL) | 21.3 µM (≈ 6.23 µg/mL) | 10.6 µM (≈ 3.1 µg/mL) | 21.3 µM (≈ 6.23 µg/mL) | 10.6 µM (≈ 3.1 µg/mL) | 10.6 µM (≈ 3.1 µg/mL) | 16 |  |  |  |  |  |  |  |  |  |
| S=C(SSC(=S)N1CCCCCC1)N1CCCCCC1 | >1% | 8.9 µM (≈ 3.1 µg/mL) | 4.4 µM (≈ 1.53 µg/mL) | 17.9 µM (≈ 6.24 µg/mL) | 17.9 µM (≈ 6.24 µg/mL) | 143 µM (≈ 49.9 µg/mL) | 286 µM (≈ 99.7 µg/mL) | 35.8 µM (≈ 12.5 µg/mL) | 4 |  |  |  |  |  |  |  |  |  |
| C=CCN1CCN(C(=S)SSC(=S)N2CCN(CC=C)CC2)CC1 | 0.001% | 62 µM (≈ 25 µg/mL) | > 124 µM | > 124 µM | 124 µM (≈ 49.9 µg/mL) | 124 µM (≈ 49.9 µg/mL) | 15.5 µM (≈ 6.24 µg/mL) | 62 µM (≈ 25 µg/mL) | 2 | 3.61 mM | 1.34 mM | 86 | 21 |  |  |  |  |  |
| CN(C)C(=S)SSC(=S)N(C)C [THIRAM] | 0.01% | 6.5 µM (≈ 1.56 µg/mL) | 3.2 µM (≈ 0.769 µg/mL) | 51.8 µM (≈ 12.5 µg/mL) | 6.5 µM (≈ 1.56 µg/mL) | 51.8 µM (≈ 12.5 µg/mL) | 12.9 µM (≈ 3.1 µg/mL) | 12.9 µM (≈ 3.1 µg/mL) | 16 | 8.39 mM | 2.43 mM | 188 | 188 |  | 15 mm2 | 4.45 mm2 | 0.3 g | Active |
| S=C(SSC(=S)N1CCN(c2ncccn2)CC1)N1CCN(c2ncccn2)CC1 | 1% | > 104 µM | 104 µM (≈ 49.8 µg/mL) | 104 µM (≈ 49.8 µg/mL) | 104 µM (≈ 49.8 µg/mL) | > 104 µM | 104 µM (≈ 49.8 µg/mL) | > 208 µM |  |  |  |  |  |  |  |  |  |  |
| S=C(SSC(=S)N1CCOCC1)N1CCOCC1 | 0.1% | 76.9 µM (≈ 25 µg/mL) | 38.4 µM (≈ 12.5 µg/mL) | 76.9 µM (≈ 25 µg/mL) | 38.4 µM (≈ 12.5 µg/mL) | 76.9 µM (≈ 25 µg/mL) | 9.6 µM (≈ 3.12 µg/mL) | 9.6 µM (≈ 3.12 µg/mL) | 16 |  |  |  |  |  |  |  |  |  |
| CCCCCCCCSC(=S)N1CCN(C(=S)SSC(=S)N2CCN(C(=S)SCCCCCCCC)CC2)CC1 | 1% | 35.7 µM (≈ 25 µg/mL) | 35.7 µM (≈ 25 µg/mL) | 35.7 µM (≈ 25 µg/mL) | > 71.5 µM | > 71.5 µM | 89.4 µM (≈ 62.5 µg/mL) | > 143 µM |  |  |  |  |  |  |  |  |  |  |
| CCCCCCCCCCCCCCCCN1CCN(C(=S)SSC(=S)N2CCN(CCCCCCCCCCCCCCCC)CC2)CC1 | 1% | 64.8 µM (≈ 50 µg/mL) | 64.8 µM (≈ 50 µg/mL) | 16.2 µM (≈ 12.5 µg/mL) | 16.2 µM (≈ 12.5 µg/mL) | > 64.8 µM | > 129 µM | > 129 µM |  |  |  |  |  |  |  |  |  |  |
| S=C(SCCN1CCOCC1)N1CCN(C(=S)SSC(=S)N2CCN(C(=S)SCCN3CCOCC3)CC2)CC1 | 0.5% | > 71.3 µM | > 71.3 µM | > 71.3 µM | > 71.3 µM | > 71.3 µM | > 142 µM | > 142 µM |  |  |  |  |  |  |  |  |  |  |
| CN(Cc1ccccc1)C(=S)SSC(=S)N(C)Cc1ccccc1 | >1% | 31.8 µM (≈ 12.5 µg/mL) | 7.9 µM (≈ 3.1 µg/mL) | 31.8 µM (≈ 12.5 µg/mL) | 63.6 µM (≈ 25 µg/mL) | > 127 µM | 7.9 µM (≈ 3.1 µg/mL) | 31.8 µM (≈ 12.5 µg/mL) | 4 |  |  |  |  | 4 |  |  |  |  |
| CCCCCCSC(=S)N1CCN(C(=S)SSC(=S)N2CCN(C(=S)SCCCCCC)CC2)CC1 | 1% | 77.7 µM (≈ 50 µg/mL) | 38.8 µM (≈ 25 µg/mL) | 77.7 µM (≈ 50 µg/mL) | > 77.7 µM | 77.7 µM (≈ 50 µg/mL) | > 155 µM | > 155 µM |  |  |  |  |  |  |  |  |  |  |
